Results taken from ChEMBL document CHEMBL3779892, “Increasing the binding affinity of VEGFR-2 inhibitors by extending their hydrophobic interaction with the active site: Design, synthesis and biological evaluation of 1-substituted-4-(4-methoxybenzyl)phthalazine derivatives” (Eur J Med Chem, 2016).

What was measured:
Assay type in all cases: functional
[1] = Growth inhibition of human BT549 cells at 10 uM after 48 hrs by sulforhodamine B assay; details: BT-549, 48 h, read-out: GI
Outline: (§1)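 Run at NCI on the 60-line panel. Cells grown in RPMI 1640 with 5% FBS and 2 mM L-glutamine, plated at 5000–40,000 cells/well by doubling time, and held 24 h at 37 °C before dosing. Drug (DMSO stock) given at a single final 10 µM in triplicate wells for 48 h. Adherent cells fixed with cold TCA (10% final), suspension cells with 16% TCA. SRB stain read at 515 nm. Percent growth from Tz, C and Ti.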

NCI-H460 = experiment: Growth inhibition of human NCI-H460 cells at 10 uM after 48 hrs by sulforhodamine B assay; details: NCI-H460, 48 h, read-out: GI; outline: as §1
[2] = Growth inhibition of human PC3 cells at 10 uM after 48 hrs by sulforhodamine B assay; details: PC-3, 48 h, read-out: GI; outline: as §1
SK-MEL-28 = experiment: Growth inhibition of human SK-MEL-28 cells at 10 uM after 48 hrs by sulforhodamine B assay; details: SK-MEL-28, 48 h, read-out: GI; outline: as §1
[3] = Growth inhibition of human SNB19 cells at 10 uM after 48 hrs by sulforhodamine B assay; details: SNB-19, 48 h, read-out: GI; outline: as §1
M14 = experiment: Growth inhibition of human M14 cells at 10 uM after 48 hrs by sulforhodamine B assay; details: M14, 48 h, read-out: GI; outline: as §1
CCRF-CEM = experiment: Growth inhibition of human CCRF-CEM cells at 10 uM after 48 hrs by sulforhodamine B assay; details: read-out: GI; outline: as §1
A549 = experiment: Growth inhibition of human A549 cells at 10 uM after 48 hrs by sulforhodamine B assay; details: A549, 48 h, read-out: GI; outline: as §1
[4] = Growth inhibition of human RPMI8226 cells at 10 uM after 48 hrs by sulforhodamine B assay; details: RPMI-8226, 48 h, read-out: GI; outline: as §1
[5] = Growth inhibition of human UO31 cells at 10 uM after 48 hrs by sulforhodamine B assay; details: UO-31, 48 h, read-out: GI
Outline: (§2)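 NCI-60 panel, adherent cells grown in RPMI 1640 with 5% FBS and 2 mM L-glutamine, plated at 5000–40,000 cells/well and preincubated 24 h at 37 °C, 5% CO2. 10 µM final compound from DMSO stock, triplicate wells, 48 h. Fixed with cold TCA (10% final, 60 min, 4 °C) and stained with 0.4% SRB. Absorbance read at 515 nm; growth calculated against time-zero and control wells.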

MCF7 = experiment: Growth inhibition of human MCF7 cells at 10 uM after 48 hrs by sulforhodamine B assay; details: MCF7, 48 h, read-out: GI; outline: as §1
[6] = Growth inhibition of human OVCAR5 cells at 10 uM after 48 hrs by sulforhodamine B assay; details: OVCAR-5, 48 h, read-out: GI; outline: as §1
Malme-3M = experiment: Growth inhibition of human MALME-3M cells at 10 uM after 48 hrs by sulforhodamine B assay; details: read-out: GI; outline: as §1
[7] = Growth inhibition of human HCT116 cells at 10 uM after 48 hrs by sulforhodamine B assay; details: HCT-116, 48 h, read-out: GI; outline: as §1
[8] = Growth inhibition of human LOXIMVI cells at 10 uM after 48 hrs by sulforhodamine B assay; details: LOX IMVI, read-out: GI; outline: as §1
[9] = Growth inhibition of human SF268 cells at 10 uM after 48 hrs by sulforhodamine B assay; details: SF-268, 48 h, read-out: GI; outline: as §1
K562 = experiment: Growth inhibition of human K562 cells at 10 uM after 48 hrs by sulforhodamine B assay; details: K562, 48 h, read-out: GI; outline: as §1
[10] = Growth inhibition of human HCC2998 cells at 10 uM after 48 hrs by sulforhodamine B assay; details: HCC 2998, 48 h, read-out: GI; outline: as §1
[11] = Growth inhibition of human HOP92 cells at 10 uM after 48 hrs by sulforhodamine B assay; details: HOP-92, 48 h, read-out: GI; outline: as §1
MDA-MB-468 = experiment: Growth inhibition of human MDA-MB-468 cells at 10 uM after 48 hrs by sulforhodamine B assay; details: MDA-MB-468, 48 h, read-out: GI; outline: as §1
[12] = Growth inhibition of human SF295 cells at 10 uM after 48 hrs by sulforhodamine B assay; details: SF-295, 48 h, read-out: GI; outline: as §1
[13] = Growth inhibition of human RXF393 cells at 10 uM after 48 hrs by sulforhodamine B assay; details: RXF 393, 48 h, read-out: GI; outline: as §1
[14] = Growth inhibition of human SW620 cells at 10 uM after 48 hrs by sulforhodamine B assay; details: SW-620, 48 h, read-out: GI; outline: as §2
HT-29 = experiment: Growth inhibition of human HT-29 cells at 10 uM after 48 hrs by sulforhodamine B assay; details: HT-29, 48 h, read-out: GI; outline: as §1
[15] = Growth inhibition of human OVCAR4 cells at 10 uM after 48 hrs by sulforhodamine B assay; details: OVCAR-4, 48 h, read-out: GI; outline: as §1
ACHN = experiment: Growth inhibition of human ACHN cells at 10 uM after 48 hrs by sulforhodamine B assay; details: read-out: GI; outline: as §1
[16] = Growth inhibition of human COLO205 cells at 10 uM after 48 hrs by sulforhodamine B assay; details: COLO 205, 48 h, read-out: GI; outline: as §1
SN12C = experiment: Growth inhibition of human SN12C cells at 10 uM after 48 hrs by sulforhodamine B assay; details: read-out: GI; outline: as §1
[17] = Growth inhibition of human OVCAR8 cells at 10 uM after 48 hrs by sulforhodamine B assay; details: OVCAR-8, 48 h, read-out: GI; outline: as §1
SK-MEL-5 = experiment: Growth inhibition of human SK-MEL-5 cells at 10 uM after 48 hrs by sulforhodamine B assay; details: SK-MEL-5, 48 h, read-out: GI; outline: as §1
[18] = Growth inhibition of human HCT15 cells at 10 uM after 48 hrs by sulforhodamine B assay; details: HCT-15, 48 h, read-out: GI; outline: as §1
SR = experiment: Growth inhibition of human SR cells at 10 uM after 48 hrs by sulforhodamine B assay; details: read-out: GI
Outline: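 NCI-60 screen. Cells were grown in RPMI 1640 with 5% FBS and 2 mM L-glutamine, plated at 5000–40,000 cells/well and held 24 h at 37 °C, 5% CO2. Single 10 µM final dose from DMSO stock, triplicate wells, 48 h. Settled cells were fixed with 80% TCA (16% final) and stained with 0.4% SRB. Dye was solubilized in 10 mM Tris and read at 515 nm. Growth was calculated against time-zero and untreated wells.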

KM12 = experiment: Growth inhibition of human KM12 cells at 10 uM after 48 hrs by sulforhodamine B assay; details: KM12, 48 h, read-out: GI; outline: as §1
[19] = Growth inhibition of human SKOV3 cells at 10 uM after 48 hrs by sulforhodamine B assay; details: SK-OV-3, 48 h, read-out: GI; outline: as §1

| Structure (SMILES) | inhibition of growth at 10 µM [1] | inhibition of growth at 10 µM (NCI-H460) | inhibition of growth at 10 µM [2] | inhibition of growth at 10 µM (SK-MEL-28) | inhibition of growth at 10 µM [3] | inhibition of growth at 10 µM (M14) | inhibition of growth at 10 µM (CCRF-CEM) | inhibition of growth at 10 µM (A549) | inhibition of growth at 10 µM [4] | inhibition of growth at 10 µM [5] | inhibition of growth at 10 µM (MCF7) | inhibition of growth at 10 µM [6] | inhibition of growth at 10 µM (Malme-3M) | inhibition of growth at 10 µM [7] | inhibition of growth at 10 µM [8] | inhibition of growth at 10 µM [9] | inhibition of growth at 10 µM (K562) | inhibition of growth at 10 µM [10] | inhibition of growth at 10 µM [11] | inhibition of growth at 10 µM (MDA-MB-468) | further results |
| --- | --- | --- | --- | --- | --- | --- | --- | --- | --- | --- | --- | --- | --- | --- | --- | --- | --- | --- | --- | --- | --- |
| COc1ccc(Cc2nnc(Nc3cccc(Cl)c3)c3ccccc23)cc1 | < 30% | 34% | 42% | < 30% | 37% | < 30% | < 30% | 45% | 89% | 61% | < 30% | < 30% | < 30% | 49% | < 30% | < 30% | 45% | < 30% | 63% | 30% | inhibition of growth at 10 µM [12]: 33%; inhibition of growth at 10 µM [13]: < 30%; inhibition of growth at 10 µM [14]: < 30%; inhibition of growth at 10 µM (HT-29): 31%; inhibition of growth at 10 µM [15]: < 30%; inhibition of growth at 10 µM (ACHN): 31%; inhibition of growth at 10 µM [16]: < 30%; inhibition of growth at 10 µM (SN12C): 34%; inhibition of growth at 10 µM [17]: < 30%; inhibition of growth at 10 µM (SK-MEL-5): < 30%; inhibition of growth at 10 µM [18]: 33%; inhibition of growth at 10 µM (SR): 43%; inhibition of growth at 10 µM (KM12): < 30%; inhibition of growth at 10 µM [19]: < 30% |
| COc1ccc(Cc2nnc(Nc3ccc(NC(=O)Nc4cccc(C(F)(F)F)c4)cc3)c3ccccc23)cc1 | < 30% | < 30% | 36% | < 30% | 30% | 30% | 35% | 35% | 42% | < 30% | < 30% | < 30% | < 30% | 42% | < 30% | < 30% | < 30% | < 30% | < 30% | < 30% | inhibition of growth at 10 µM [12]: < 30%; inhibition of growth at 10 µM [13]: 50%; inhibition of growth at 10 µM [14]: < 30%; inhibition of growth at 10 µM (HT-29): < 30%; inhibition of growth at 10 µM [15]: < 30%; inhibition of growth at 10 µM (ACHN): 41%; inhibition of growth at 10 µM [16]: < 30%; inhibition of growth at 10 µM (SN12C): < 30%; inhibition of growth at 10 µM [17]: < 30%; inhibition of growth at 10 µM (SK-MEL-5): < 30%; inhibition of growth at 10 µM [18]: < 30%; inhibition of growth at 10 µM (SR): 34%; inhibition of growth at 10 µM (KM12): 36%; inhibition of growth at 10 µM [19]: < 30% |
| COc1ccc(Cc2nnc(Nc3ccc(OC)cc3)c3ccccc23)cc1 | < 30% | < 30% | < 30% | < 30% | < 30% | < 30% | < 30% | < 30% | < 30% | 43% | 38% | < 30% | < 30% | 34% | < 30% | < 30% | < 30% | < 30% | 55% | < 30% | inhibition of growth at 10 µM [12]: 30%; inhibition of growth at 10 µM [13]: < 30%; inhibition of growth at 10 µM [14]: < 30%; inhibition of growth at 10 µM (HT-29): < 30%; inhibition of growth at 10 µM [15]: < 30%; inhibition of growth at 10 µM (ACHN): < 30%; inhibition of growth at 10 µM [16]: < 30%; inhibition of growth at 10 µM (SN12C): 34%; inhibition of growth at 10 µM [17]: < 30%; inhibition of growth at 10 µM (SK-MEL-5): < 30%; inhibition of growth at 10 µM [18]: < 30%; inhibition of growth at 10 µM (SR): 34%; inhibition of growth at 10 µM (KM12): < 30%; inhibition of growth at 10 µM [19]: < 30% |
